# From PubChem
# FN deposition inh – inhibitors of fibronectin matrix deposition, primary screen, AH1F cells, Alexa488-fibronectin fluorescence, plate reader; AH1F fibroblasts, overnight; inhibition, % at 12.6 µM; actives 0.086% (n = 350,000); AID 743247, 2014;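 active = mean inhibition across replicates of 30% or more, regardless of how many single replicates reach that level; inconclusive = mean under 30% yet at least half of replicates reach 30%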;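 also: positive control wells lacked labelled fibronectin entirely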
#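 Measured by – fluorescence 485/525 nm · System – AH1F fibroblast monolayer, labelled fibronectin deposition · Amount – 10000 cells per well · Buffer or medium – serum-reduced DMEM (2% serum) · Doses – single dose, pinned · Also added – fluorescent fibronectin at 24 nM final · Schedule – 1 h cell attachment, overnight exposure to compound and label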
# Ecoli rRNA inh – reduced GFP signal of wild-type E. coli, primary screen, bacterial rRNA inhibitor project, GFP/RFP fluorescence, OD600, single point. E. coli WT GFP vs humanized-ribosome RFP mutants, 24 h; active compounds read low; DMSO median 0, no signal -100. GFP signal change (wild-type ribosome), % (concentration not given with the values). actives 1.6% (n = 350,000);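 active = significant combined selectivity score with lowered wild-type GFP, culture density cut under 30%, mutant RFP and density less affected; inactive = any of these conditions unmet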
# PDI inh – inhibitors of human PDI, primary screen, biochemical, turbidity, single point, plate reader; Protein disulfide-isomerase (Homo sapiens), P07237; PDI insulin aggregation turbidity, A650, 90 min; inhibition, % at 10 µM; actives 0.052% (n = 350,000); AID 588391, 2011;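 active = mean inhibition across replicates of 30% or more, whatever share of single replicates reach that level; inconclusive = mean inhibition below 30% while every single replicate reaches 30%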
# Target sequence (P07237 whole entry, looked up): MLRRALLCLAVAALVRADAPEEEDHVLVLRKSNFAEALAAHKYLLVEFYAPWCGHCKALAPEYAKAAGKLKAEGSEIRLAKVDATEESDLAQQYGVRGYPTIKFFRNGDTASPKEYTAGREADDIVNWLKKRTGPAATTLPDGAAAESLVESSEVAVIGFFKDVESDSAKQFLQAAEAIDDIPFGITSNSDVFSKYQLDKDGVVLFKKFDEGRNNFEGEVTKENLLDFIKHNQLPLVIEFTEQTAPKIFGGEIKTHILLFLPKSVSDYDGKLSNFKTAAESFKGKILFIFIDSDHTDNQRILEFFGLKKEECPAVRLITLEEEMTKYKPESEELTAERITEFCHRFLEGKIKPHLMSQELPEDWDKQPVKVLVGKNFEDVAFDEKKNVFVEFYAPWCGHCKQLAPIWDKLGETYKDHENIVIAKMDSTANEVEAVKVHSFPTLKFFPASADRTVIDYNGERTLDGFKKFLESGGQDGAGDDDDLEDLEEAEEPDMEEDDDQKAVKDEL
# PvdQ acylase – P. aeruginosa PvdQ acylase inhibitors, primary screen, biochemical, fluorescence, plate reader and imaging, single point; actives 0.063% (n = 340,000); purified PvdQ acylase; AID 488965, 2010; inhibition, % at 10 µM; in the data active = inhibition above about 30%, passing the limit was not always enough; inconclusive = no clear call, values can overlap the other calls;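 also: 0% = vehicle neutral wells and 100% = reference inhibitor wells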
# ERp5 inh – inhibitors of ERp5-driven insulin aggregation, primary screen, biochemical, turbidity, absorbance 650 nm, single point; 90 min; inhibition, % at 9.99 µM; actives 0.05% (n = 350,000); AID 651711, 2012;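 active = mean replicate inhibition above about 25%, with every replicate also reaching it, limit read from the data, passing the limit was not always enough; inconclusive = only one of those two criteria met; inactive = neither criterion met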
# Env fusion inh – inhibitors of HIV-1 Env-driven cell-cell fusion, primary screen, HeLa-JRFL effector, CEM21 target cells, luciferase; inhibition, % at 12.3 µM; actives 1.1% (n = 360,000);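 active = mean replicate inhibition score of at least 50 and every replicate individually at or above 50; inconclusive = only one of the two criteria met; inactive = mean below 50 and not all replicates reaching 50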;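 also: 0% = plate neutral controls and 100% = maraviroc near 300 nM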
# Starred values were filed as active, the others as inactive; u = inconclusive; x = no result given; [ ] = another dose, or the depositor's remark. This is a sample that favours compounds with a hit; in the whole collection about 2.2% have one here.
SMILES,FN deposition inh,Ecoli rRNA inh,PDI inh,PvdQ acylase,ERp5 inh,Env fusion inh
CC=Cc1ccc2n(c1=O)C[C@H]1[C@H](CO)[C@@H](C(=O)NCc3ccccn3)N(CCC)[C@@H]21 (mixture of isomers),x,1,x,x,-2,x
CC1CCN(Cc2c(C(=O)N/N=C/c3ccccc3O)nnn2-c2nonc2N)CC1,7,3,-1,-14,1,63*
CC(C)NC(=O)Nc1ccc2c(c1)C(=O)N([C@H](C)CO)C[C@@H](C)[C@H](CN(C)C(=O)NC(C)C)O2,x,1,x,x,-4,x
Cc1ccc(Cn2ncc3c(N4CCN(Cc5ccc(Cl)cc5)CC4)ncnc32)cc1,1,x,8,-21,x,96*
CCCC(=O)N1CCC(Cc2ccccc2)CC1,5,10,-3,10,3,-10
Cc1ccc(-c2ccc3c(c2)O[C@@H](CN(C)C(=O)CN(C)C)[C@H](C)CN([C@@H](C)CO)S3(=O)=O)cc1,x,-1,x,x,2,1[16.7 µM]
COc1ccc(-n2c(=O)c3c4c(sc3n3c(=S)[nH]nc23)CCC4)cc1,-4,-25*,1,-10,-2,19
CC(C)C[C@@]12C(=O)N(c3cccc(Cl)c3)C(=O)N1[C@H](c1ccc(F)cc1)[C@@H]1C(=O)N(C3CCCCC3)C(=O)[C@@H]12,-7,15,1,-11,4,15
Cc1ccc(S(=O)(=O)N(C)C[C@H]2Oc3ccc(NC(=O)Nc4cccc5ccccc45)cc3C(=O)N([C@H](C)CO)C[C@@H]2C)cc1,x,5,x,x,x,66*[16.7 µM]
CCOc1ccc(/C=N/NC(=O)c2cc(-c3cccn3C)n[nH]2)cc1,-3,-26*,12,-1,1,20
CCOC(=O)C1CCN(C2=NC(=O)/C(=C/c3ccccc3OC)S2)CC1,-3,-24*,9,-3,3,-4
CCOC(=O)C1CCCCN1C(=O)CCc1c(C)nc2cc(-c3ccccc3)nn2c1C (configuration not stated),1,5,6,-10,-2,61*
COc1c(F)cc2[nH]c3c(c2c1F)CCNC3=O,-7,-20,4,-8,0,65*
Clc1nc(NCCc2ccccc2)c2cn[nH]c2n1,x,-30*,3,7,1,20
COC(=O)C1=C(C)N(Cc2ccccc2)C(=S)N[C@H]1c1ccc(Br)cc1,0,-14,-6,-13,4,67*
O=C1C(Cc2ccccc2)Nc2ncnc(N3CCN(c4ccccc4)CC3)c2N1Cc1ccccc1 (configuration not stated),2,11,-1,9,0,1
CO[C@H]1CN(C)C(=O)c2ccc(NC(=O)c3nc4ccccc4s3)cc2OC[C@H](C)NC[C@@H]1C,-15,-7,x,x,-4,9[16.7 µM]
COc1ccc(N2CCN(C(=O)c3ccc(Br)o3)CC2)cc1,3,3,-10,42*,-4,-26
COc1ccc(CNC(NC(=O)c2ccccc2)(C(F)(F)F)C(F)(F)F)cc1,-2,-19*,-3,-10,5,17
Cc1nc2ccccc2cc1C(=O)NCc1ccco1,x,x,9,8,x,x
Cc1noc(NS(=O)(=O)c2ccc(N/C=C\C(=O)c3cccc4ccccc34)cc2)c1C,-5,-21*,0,3,5,-1
O=C(NCCc1csc(-c2cccnc2)n1)c1ccccc1,4,1,x,-8,5,-32
CCN1C(=O)C(CC(=O)Nc2ccc(OC)cc2)N(Cc2cccs2)C1=S (configuration not stated),x,-31*,-16,8,2,x
COC(=O)c1ccc(C(=O)NC2CCCc3c2cnn3-c2ccc(C)c(C)c2)cc1 (configuration not stated),x,0,-11,-19,4,72*
COc1ccc2c(c1)-c1c(ssc1=S)C(C)(C)N2C(=O)CSC1=NCCS1,-11,x,-1,-6,x,10
CO[C@@H]1CN(C)C(=O)c2cc(NS(=O)(=O)c3ccc(C)cc3)ccc2OC[C@@H](C)N(Cc2nccs2)C[C@H]1C,-1,-4,x,x,-6,3[16.7 µM]
